Measured values as given in ChEMBL document CHEMBL2062525, “Substituted 3-(5-imidazo[2,1-b]thiazolylmethylene)-2-indolinones and analogues: synthesis, cytotoxic activity, and study of the mechanism of action” (J Med Chem, 2012).
Activity calls are given as the source filed them.

Tests used:
[1] = Cytotoxicity against human leukemia cells after 48 hrs; assay type: functional; settings: Leukemia cell
How it was run: (§1)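 NCI 60-cell panel (subpanels include leukemia and prostate). […] Percent growth relative to untreated control; some repeats averaged over two experiments.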

[2] = test system: NSCLC; assay: Cytotoxicity against human NSCLC cells after 48 hrs; assay type: functional
How it was run: (§2)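 NCI 60-cell panel subpanel lines; compounds first screened at a single 10−5 M, then those passing threshold tested in five-concentration assay over 10−9 to 10−4 M (some to 10−3 M), 48 h exposure. Growth relative to untreated control measured as cell protein; GI50, TGI and LC50 derived; some values are means of two experiments.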

[3] = Cytotoxicity against human COLON cells after 48 hrs; assay type: functional; how it was run: as §2
[4] = Cytotoxicity against human CNS cancer cells after 48 hrs; assay type: functional; settings: Cancer cell lines; how it was run: as §2
[5] = Cytotoxicity against human melanoma cells after 48 hrs; assay type: functional; settings: Melanoma cell; for CC50: read-out: LC50 (the source's name); how it was run: as §2
[6] = Cytotoxicity against human ovarian cancer cells after 48 hrs; assay type: functional; settings: Cancer cell lines; how it was run: as §2
[7] = Cytotoxicity against human renal cancer cells after 48 hrs; assay type: functional; settings: Cancer cell lines; for CC50: read-out: LC50 (the source's name); how it was run: as §2
[8] = Cytotoxicity against human prostate cancer cells after 48 hrs; assay type: functional; settings: Cancer cell lines; how it was run: as §1
[9] = Cytotoxicity against human breast cancer cells after 48 hrs; assay type: functional; settings: Cancer cell lines; how it was run: as §2
[10] = Inhibition of bovine brain tubulin assembly after 20 mins; set-up: species or system Bos taurus
[11] = species on record: Bos taurus; assay: Displacement of [3H]colchicine from bovine brain tubulin at 5 uM after 10 mins
[12] = test system: HT-29; assay: Cell cycle arrest in human HT-29 cells assessed as increase of cell population at G2/M phase at 100 nM after 24 hrs by flow cytometry; assay type: functional, cell-based
How it was run: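 HT-29 cells in RPMI 1640 with 10% FBS, 2 mM L-glutamine, 37 °C, 5% CO2; treated 24 h, DMSO 0.01% in medium. Fixed in 70% ethanol at −20 °C ≥12 h, RNase A (10 μg/mL) 30 min at 37 °C, DNA stained with PI (50 μg/mL), flow cytometry; one experiment representative of three.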

[13] = test system: HT-29; assay: Induction of cell cycle arrest in human HT-29 cells assessed as increase in p21 expression after 24 hrs by immunofluorescence confocal microscopy; assay type: functional, cell-based
How it was run: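 On coverslips, HT-29 cells were treated 24 h, fixed with 3% paraformaldehyde, permeabilized with 70% ice-cold ethanol, stained with anti-p21 then FITC secondary (1 h, room temperature each), nuclei counterstained with PI; confocal microscopy; representative of three experiments.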

[14] = test system: HT-29; assay: Induction of apoptosis in human HT-29 cells at 100 nM after 24 hrs by trypan blue exclusion assay; assay type: functional, cell-based
How it was run: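 HT-29 cells plated at 2×10^4 cells/cm2, treated 24 h in triplicate (DMSO 0.01%; DMSO-only controls); viable cells counted by trypan blue exclusion; mean ± s.e.m. of three determinations.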

[15] = test system: HT-29; assay: Induction of apoptosis in human HT-29 cells assessed as chromatin condensation by propidium iodide staining method; assay type: functional, cell-based
How it was run: (§3)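 HT-29 cells on glass coverslips (1×10^4 cells/cm2), treated 24 h; fixed in 3% paraformaldehyde, ethanol-permeabilized; nuclei stained with PI and viewed by laser scanning confocal microscopy for chromatin condensation and nuclear fragmentation; representative of three experiments.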

[16] = test system: HT-29; assay: Induction of apoptosis in human HT-29 cells assessed as nuclear fragmentation by propidium iodide staining method; assay type: functional, cell-based; how it was run: as §3
[17] = test system: HT-29; assay: Induction of apoptosis in human HT-29 cells assessed as increase in caspase activity at 500 nM after 48 hrs by fluorometry; assay type: functional, cell-based
How it was run: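 Cells exposed 48 h to 500 nM; DEVD-cleaving caspase (DEVDase) activity measured fluorometrically in cell extracts; mean ± s.e.m. of four determinations.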

[18] = test system: HT-29; assay: Induction of apoptosis in human HT-29 cells assessed as increase in early apoptotic cells after 24 hrs by annexin-V-FLUOS and propidium iodide staining based flow cytometry (reference value: 3.9%); assay type: functional
[19] = test system: HeLa; assay: Inhibition of Akt phosphorylation at ser473 in human HeLa cells at 1 uM after 3 hrs by Western blotting analysis; assay type: cell-based
How it was run: (§4)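 HeLa cells in RPMI 1640 with 10% FBS, treated 3 h at 1 μM. Lysates centrifuged 15,000 × g 15 min; 80 μg protein per lane by SDS-PAGE, nitrocellulose transfer, phospho-specific and total primary antibodies, peroxidase anti-rabbit secondary, ECL chemiluminescence.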

[20] = biological target: Serine/threonine-protein kinase mTOR (Homo sapiens) (UniProt P42345); assay: Inhibition of mTOR phosphorylation at ser2448 in human HeLa cells at 1 uM after 3 hrs by Western blotting analysis; assay type: cell-based; how it was run: as §4
[21] = biological target: Mitogen-activated protein kinase; ERK1/ERK2 (Homo sapiens) (UniProt P27361+P28482); assay: Inhibition of ERK1/2 phosphorylation at Thr202/Tyr204 in human HeLa cells at 1 uM after 3 hrs by Western blotting analysis; assay type: cell-based; how it was run: as §4
Chain of Mitogen-activated protein kinase; ERK1/ERK2 (Homo sapiens) (P27361 whole entry, looked up): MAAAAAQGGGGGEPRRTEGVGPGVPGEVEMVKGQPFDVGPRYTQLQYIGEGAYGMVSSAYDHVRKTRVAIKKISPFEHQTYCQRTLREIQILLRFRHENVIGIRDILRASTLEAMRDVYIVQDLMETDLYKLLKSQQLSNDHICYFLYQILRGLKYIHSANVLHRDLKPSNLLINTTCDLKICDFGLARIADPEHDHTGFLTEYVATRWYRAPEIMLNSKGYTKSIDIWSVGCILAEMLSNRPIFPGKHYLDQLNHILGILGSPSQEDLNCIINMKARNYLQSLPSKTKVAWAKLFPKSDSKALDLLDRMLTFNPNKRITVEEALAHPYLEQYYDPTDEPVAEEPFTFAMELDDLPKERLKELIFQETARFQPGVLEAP
Chain of Mitogen-activated protein kinase; ERK1/ERK2 (Homo sapiens) (P28482 whole entry, looked up): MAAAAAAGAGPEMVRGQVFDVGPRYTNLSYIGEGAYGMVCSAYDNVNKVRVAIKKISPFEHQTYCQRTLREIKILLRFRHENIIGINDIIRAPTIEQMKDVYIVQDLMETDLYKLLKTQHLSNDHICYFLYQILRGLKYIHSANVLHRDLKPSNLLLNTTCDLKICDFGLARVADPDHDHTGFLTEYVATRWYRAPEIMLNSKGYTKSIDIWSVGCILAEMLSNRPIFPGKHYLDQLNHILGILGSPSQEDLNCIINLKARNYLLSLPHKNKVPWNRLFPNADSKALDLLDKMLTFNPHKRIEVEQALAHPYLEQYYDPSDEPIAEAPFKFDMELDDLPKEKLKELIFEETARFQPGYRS

[22] = biological target: c-Jun N-terminal kinase, JNK (Homo sapiens) (UniProt P45983+P53779+P45984); assay: Inhibition of JNK phosphorylation at Thr183/Tyr185 in human HeLa cells at 1 uM after 3 hrs by Western blotting analysis; assay type: cell-based; how it was run: as §4
[23] = biological target: MAP kinase p38 (Homo sapiens) (UniProt O15264+Q15759+Q16539+P53778); assay: Inhibition of p38 phosphorylation at Thr180/Tyr182 in human HeLa cells at 1 uM after 3 hrs by Western blotting analysis; assay type: cell-based; how it was run: as §4
[24] = biological target: AMP-activated protein kinase, AMPK (Homo sapiens) (UniProt P54646+O43741+P54619+Q9UGJ0+Q9Y478+Q13131+Q9UGI9); assay: Inhibition of AMPK phosphorylation at Thr172 in human HeLa cells at 1 uM after 3 hrs by Western blotting analysis; assay type: cell-based; how it was run: as §4

Structure (SMILES)	GI50 [1] [nM]	GI50 [2] [nM]	TGI [2] [µM]	LC50 (concentration giving 50% net cell kill) [3] [µM]	TGI [3] [µM]	GI50 [4] [nM]	TGI [4] [µM]	GI50 [5] [nM]	TGI [5] [µM]	CC50 [5] [µM]	GI50 [6] [nM]	TGI [6] [µM]	GI50 [7] [nM]	TGI [7] [µM]	GI50 [8] [nM]	TGI [8] [µM]	GI50 [9] [nM]	TGI [9] [µM]	IC50 [10] [µM]	inhibition [11] [%]	further results
O=C1Nc2ccc(Cl)cc2C1=Cc1c(-c2ccccn2)nc2sccn12 (mixture of isomers)	280	1780	18.2	33.9	10.5	710	22.4	680	11.8	51.3	1620	17.4	1150	10.5	1260	19.1	450	7.76	> 20	13	LC50 (concentration killing 50% of cells) [1]: 69.2 µM; TGI [1]: 7.08 µM; LC50 [2]: 58.9 µM; GI50 [3]: 520 nM; LC50 [4]: 66.1 µM; LC50 (concentration killing 50% of starting cells) [6]: 50.1 µM; CC50 [7]: 43.6 µM; LC50 (concentration killing 50% of cells) [8]: 47.9 µM; LC50 [9]: 42.7 µM
Cc1nn2c(/C=C3/C(=O)Nc4c3ccc3ccccc43)c(C)nc2s1	170	870	15.5	49	6.61	390		680	17	70.8	910	11.8	830	10.5	380	5.13	300	6.31	16	45	LC50 (concentration killing 50% of cells) [1]: 66.1 µM; TGI [1]: 3.31 µM; LC50 [2]: 74.1 µM; GI50 [3]: 350 nM; LC50 [4]: 46.8 µM; LC50 (concentration killing 50% of starting cells) [6]: 56.2 µM; CC50 [7]: 56.2 µM; LC50 (concentration killing 50% of cells) [8]: 15.1 µM; LC50 [9]: 75.9 µM
COc1nc2sccn2c1/C=C1/C(=O)Nc2ccccc21	500	430	51.3	89.1	13.8	250	7.94	470	40.7	95.5	440	20.4	540	38.9	550	29.5	280	13.2	3.7	48	LC50 (concentration killing 50% of cells) [1]: 60.3 µM; TGI [1]: 21.4 µM; LC50 [2]: 93.3 µM; GI50 [3]: 290 nM; LC50 [4]: 50.1 µM; LC50 [9]: 91.2 µM
O=C1Nc2cc(Cl)ccc2C1=Cc1c(-c2ccccn2)nc2sccn12 (mixture of isomers)	60	330	28.8	46.8	21.9	170	6.03	120	15.1	38.9	270	11.5	250	15.8	150	31.6	210	12.6	9.3	48	TGI [1]: 4.57 µM; LC50 [2]: 49 µM; GI50 [3]: 110 nM; LC50 [4]: 38 µM; LC50 (concentration killing 50% of starting cells) [6]: 36.3 µM; CC50 [7]: 42.7 µM; LC50 [9]: 46.8 µM
COc1ccc2c(c1)C(=Cc1c(OC)nc3sccn13)C(=O)N2C (mixture of isomers)	160	1020	58.9	87.1	24	380	18.6	790	72.4	91.2	630	31.6	710	53.7	550		490	49	3.8	45	LC50 (concentration killing 50% of cells) [1]: 79.4 µM; GI50 [3]: 350 nM
COc1ccc2c(c1)C(=Cc1c(OC)nc3sccn13)C(=O)N2 (mixture of isomers)	20	160	44.7	66.1	7.59	40	15.5	40	20.9	81.3	100	12	140	31.6	50	40.7	170	34.7	2.9	62	LC50 (concentration killing 50% of cells) [1]: 91.2 µM; TGI [1]: 4.57 µM; Activity [12]: Active; Activity [13]: Active; Activity [14]: Active; Activity [15]: Active; Activity [16]: Active; Activity [17]: Active; Activity [18]: 27%; inhibition [19]: Active; inhibition [20]: inactive; inhibition [21]: Active; inhibition [22]: Active; inhibition [23]: Active; inhibition [24]: Active
COc1ccc2c(c1)/C(=C\c1c(-c3ccccn3)nc3sccn13)C(=O)N2	20	110	6.46	15.1	1.35	30	2.57	20	6.76	38.9	40	2.19	70	4.68	30	3.98	40	8.32	9.1	36	LC50 [2]: 39.8 µM; LC50 [4]: 34.7 µM; LC50 (concentration killing 50% of starting cells) [6]: 17 µM; CC50 [7]: 28.8 µM; LC50 [9]: 46.8 µM; Activity [12]: Active; Activity [13]: Active; Activity [14]: Active; Activity [15]: Active; Activity [16]: Active; Activity [17]: Active; Activity [18]: 23%; inhibition [19]: Active; inhibition [20]: inactive; inhibition [21]: Active; inhibition [22]: Active; inhibition [23]: Active; inhibition [24]: Active
